Test results reported in PMC9271465 (ESMO Open, 2022).

Assay: phase I dose-escalation: safety and tolerability
Assay type: in vivo, patients
Method in brief: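 Patients receiving ≥1 oral dose (25–300 mg/day) formed the safety set. Dosing was a single dose on day 1, then 21-day continuous daily dosing after 7 days. AEs graded by CTCAE v4.03. DLT window ran from day 1 of cycle 0 to day 21 of cycle 1 (28 days). ECGs were taken before and 1, 2, 4, 6, 10 and 24 h after the first dose.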

For C=CC(=O)Nc1cc(Nc2ncc(Cl)c(Nc3ccccc3C(=O)C(=O)N(C)C)n2)c(OC)cc1N1CCN(C)CC1 [BPI-15086], the “TRAE, Grade 3 and 4: Hyperglycemia” value (25 mg/day (n = 1)) was 0 n (%), the “TRAE, Grade 3 and 4: any” value (25 mg/day (n = 1)) was 0 n (%) and the “TRAE, all grades: Anemia” value (25 mg/day (n = 1)) was 0 n (%). For the same compound, the “TRAE, all grades: Decreased appetite” value (25 mg/day (n = 1)) was 1 (100.0) n (%), the “TRAE, all grades: Decreased total protein” value (25 mg/day (n = 1)) was 0 n (%) and the “TRAE, all grades: Diarrhea” value (25 mg/day (n = 1)) was 0 n (%). For the same compound, the “TRAE, all grades: Elevated ALT” value (25 mg/day (n = 1)) was 0 n (%), the “TRAE, all grades: Elevated blood glucose” value (25 mg/day (n = 1)) was 0 n (%) and the “TRAE, all grades: Elevated blood triglycerides” value (25 mg/day (n = 1)) was 0 n (%). For the same compound, the “TRAE, all grades: Elevated blood uric acid” value (25 mg/day (n = 1)) was 0 n (%), the “TRAE, all grades: Elevated conjugated bilirubin” value (25 mg/day (n = 1)) was 0 n (%) and the “TRAE, all grades: Elevated serum creatinine” value (25 mg/day (n = 1)) was 0 n (%). The “TRAE, all grades: Elevated γ-glutamyltransferase” value (25 mg/day (n = 1)) was 0 n (%), the “TRAE, all grades: Hyperglycemia” value (25 mg/day (n = 1)) was 0 n (%) and the “TRAE, all grades: Hypoalbuminemia” value (25 mg/day (n = 1)) was 0 n (%). For the same compound, the “TRAE, all grades: Nausea” value (25 mg/day (n = 1)) was 0 n (%), the “TRAE, all grades: Proteinuria” value (25 mg/day (n = 1)) was 0 n (%) and the “TRAE, all grades: Vomiting” value (25 mg/day (n = 1)) was 0 n (%). The “TRAE, all grades: any” value (25 mg/day (n = 1)) was 1 (100.0) n (%), the “TRAE, Grade 3 and 4: Hyperglycemia” value (50 mg/day (n = 3)) was 0 n (%) and the “TRAE, Grade 3 and 4: any” value (50 mg/day (n = 3)) was 0 n (%). The “TRAE, all grades: Anemia” value (50 mg/day (n = 3)) was 0 n (%), the “TRAE, all grades: Decreased appetite” value (50 mg/day (n = 3)) was 0 n (%) and the “TRAE, all grades: Decreased total protein” value (50 mg/day (n = 3)) was 0 n (%). The “TRAE, all grades: Diarrhea” value (50 mg/day (n = 3)) was 0 n (%), the “TRAE, all grades: Elevated ALT” value (50 mg/day (n = 3)) was 0 n (%) and the “TRAE, all grades: Elevated blood glucose” value (50 mg/day (n = 3)) was 1 (33.3) n (%). The “TRAE, all grades: Elevated blood triglycerides” value (50 mg/day (n = 3)) was 0 n (%), the “TRAE, all grades: Elevated blood uric acid” value (50 mg/day (n = 3)) was 0 n (%) and the “TRAE, all grades: Elevated conjugated bilirubin” value (50 mg/day (n = 3)) was 0 n (%). For the same compound, the “TRAE, all grades: Elevated serum creatinine” value (50 mg/day (n = 3)) was 1 (33.3) n (%), the “TRAE, all grades: Elevated γ-glutamyltransferase” value (50 mg/day (n = 3)) was 0 n (%) and the “TRAE, all grades: Hyperglycemia” value (50 mg/day (n = 3)) was 0 n (%). The “TRAE, all grades: Hypoalbuminemia” value (50 mg/day (n = 3)) was 0 n (%), the “TRAE, all grades: Nausea” value (50 mg/day (n = 3)) was 1 (33.3) n (%) and the “TRAE, all grades: Proteinuria” value (50 mg/day (n = 3)) was 0 n (%). The “TRAE, all grades: Vomiting” value (50 mg/day (n = 3)) was 0 n (%), the “TRAE, all grades: any” value (50 mg/day (n = 3)) was 2 (66.7) n (%) and the “TRAE, Grade 3 and 4: Hyperglycemia” value (100 mg/day (n = 3)) was 0 n (%). The “TRAE, Grade 3 and 4: any” value (100 mg/day (n = 3)) was 0 n (%), the “TRAE, all grades: Anemia” value (100 mg/day (n = 3)) was 0 n (%) and the “TRAE, all grades: Decreased appetite” value (100 mg/day (n = 3)) was 0 n (%). For the same compound, the “TRAE, all grades: Decreased total protein” value (100 mg/day (n = 3)) was 1 (33.3) n (%), the “TRAE, all grades: Diarrhea” value (100 mg/day (n = 3)) was 0 n (%) and the “TRAE, all grades: Elevated ALT” value (100 mg/day (n = 3)) was 0 n (%). The “TRAE, all grades: Elevated blood glucose” value (100 mg/day (n = 3)) was 0 n (%), the “TRAE, all grades: Elevated blood triglycerides” value (100 mg/day (n = 3)) was 0 n (%) and the “TRAE, all grades: Elevated blood uric acid” value (100 mg/day (n = 3)) was 1 (33.3) n (%). The “TRAE, all grades: Elevated conjugated bilirubin” value (100 mg/day (n = 3)) was 0 n (%), the “TRAE, all grades: Elevated serum creatinine” value (100 mg/day (n = 3)) was 1 (33.3) n (%) and the “TRAE, all grades: Elevated γ-glutamyltransferase” value (100 mg/day (n = 3)) was 0 n (%). For the same compound, the “TRAE, all grades: Hyperglycemia” value (100 mg/day (n = 3)) was 0 n (%), the “TRAE, all grades: Hypoalbuminemia” value (100 mg/day (n = 3)) was 0 n (%) and the “TRAE, all grades: Nausea” value (100 mg/day (n = 3)) was 1 (33.3) n (%). For the same compound, the “TRAE, all grades: Proteinuria” value (100 mg/day (n = 3)) was 0 n (%), the “TRAE, all grades: Vomiting” value (100 mg/day (n = 3)) was 1 (33.3) n (%) and the “TRAE, all grades: any” value (100 mg/day (n = 3)) was 3 (100.0) n (%). The “TRAE, Grade 3 and 4: Hyperglycemia” value (200 mg/day (n = 7)) was 0 n (%), the “TRAE, Grade 3 and 4: any” value (200 mg/day (n = 7)) was 0 n (%) and the “TRAE, all grades: Anemia” value (200 mg/day (n = 7)) was 3 (42.9) n (%). The “TRAE, all grades: Decreased appetite” value (200 mg/day (n = 7)) was 1 (14.3) n (%), the “TRAE, all grades: Decreased total protein” value (200 mg/day (n = 7)) was 2 (28.6) n (%) and the “TRAE, all grades: Diarrhea” value (200 mg/day (n = 7)) was 2 (28.6) n (%). For the same compound, the “TRAE, all grades: Elevated ALT” value (200 mg/day (n = 7)) was 1 (14.3) n (%), the “TRAE, all grades: Elevated blood glucose” value (200 mg/day (n = 7)) was 2 (28.6) n (%) and the “TRAE, all grades: Elevated blood triglycerides” value (200 mg/day (n = 7)) was 2 (28.6) n (%). The “TRAE, all grades: Elevated blood uric acid” value (200 mg/day (n = 7)) was 3 (42.9) n (%), the “TRAE, all grades: Elevated conjugated bilirubin” value (200 mg/day (n = 7)) was 2 (28.6) n (%) and the “TRAE, all grades: Elevated serum creatinine” value (200 mg/day (n = 7)) was 2 (28.6) n (%). For the same compound, the “TRAE, all grades: Elevated γ-glutamyltransferase” value (200 mg/day (n = 7)) was 2 (28.6) n (%), the “TRAE, all grades: Hyperglycemia” value (200 mg/day (n = 7)) was 0 n (%) and the “TRAE, all grades: Hypoalbuminemia” value (200 mg/day (n = 7)) was 5 (71.4) n (%). The “TRAE, all grades: Nausea” value (200 mg/day (n = 7)) was 1 (14.3) n (%), the “TRAE, all grades: Proteinuria” value (200 mg/day (n = 7)) was 3 (42.9) n (%) and the “TRAE, all grades: Vomiting” value (200 mg/day (n = 7)) was 1 (14.3) n (%). The “TRAE, all grades: any” value (200 mg/day (n = 7)) was 7 (100.0) n (%), the “TRAE, Grade 3 and 4: Hyperglycemia” value (300 mg/day (n = 3)) was 1 (33.3) n (%) and the “TRAE, Grade 3 and 4: any” value (300 mg/day (n = 3)) was 1 (33.3) n (%). For the same compound, the “TRAE, all grades: Anemia” value (300 mg/day (n = 3)) was 0 n (%), the “TRAE, all grades: Decreased appetite” value (300 mg/day (n = 3)) was 3 (100.0) n (%) and the “TRAE, all grades: Decreased total protein” value (300 mg/day (n = 3)) was 0 n (%). The “TRAE, all grades: Diarrhea” value (300 mg/day (n = 3)) was 1 (33.3) n (%), the “TRAE, all grades: Elevated ALT” value (300 mg/day (n = 3)) was 1 (33.3) n (%) and the “TRAE, all grades: Elevated blood glucose” value (300 mg/day (n = 3)) was 0 n (%). For the same compound, the “TRAE, all grades: Elevated blood triglycerides” value (300 mg/day (n = 3)) was 0 n (%), the “TRAE, all grades: Elevated blood uric acid” value (300 mg/day (n = 3)) was 0 n (%) and the “TRAE, all grades: Elevated conjugated bilirubin” value (300 mg/day (n = 3)) was 0 n (%). The “TRAE, all grades: Elevated serum creatinine” value (300 mg/day (n = 3)) was 0 n (%), the “TRAE, all grades: Elevated γ-glutamyltransferase” value (300 mg/day (n = 3)) was 0 n (%) and the “TRAE, all grades: Hyperglycemia” value (300 mg/day (n = 3)) was 3 (100.0) n (%). The “TRAE, all grades: Hypoalbuminemia” value (300 mg/day (n = 3)) was 0 n (%), the “TRAE, all grades: Nausea” value (300 mg/day (n = 3)) was 3 (100.0) n (%) and the “TRAE, all grades: Proteinuria” value (300 mg/day (n = 3)) was 0 n (%). The “TRAE, all grades: Vomiting” value (300 mg/day (n = 3)) was 2 (66.7) n (%), the “TRAE, all grades: any” value (300 mg/day (n = 3)) was 3 (100.0) n (%) and the “maximum tolerated dose (MTD)” value (25-300 mg/day) was “not reached”. The “dose-limiting toxicities (DLTs)” value (28-day evaluation period, any dose level 25-300 mg/day) was “No DLTs were observed”, the “treatment-related serious AE (hyperglycemia), patients” value (300-mg/day group) was “one” and the “TRAE, Grade 3 and 4: Hyperglycemia” value (All (n = 17)) was 1 (5.9) n (%). The “TRAE, Grade 3 and 4: any” value (All (n = 17)) was 1 (5.9) n (%), the “TRAE, all grades: Anemia” value (All (n = 17)) was 3 (17.6) n (%) and the “TRAE, all grades: Decreased appetite” value (All (n = 17)) was 5 (29.4) n (%). The “TRAE, all grades: Decreased total protein” value (All (n = 17)) was 3 (17.6) n (%), the “TRAE, all grades: Diarrhea” value (All (n = 17)) was 3 (17.6) n (%) and the “TRAE, all grades: Elevated ALT” value (All (n = 17)) was 2 (11.8) n (%). The “TRAE, all grades: Elevated blood glucose” value (All (n = 17)) was 3 (17.6) n (%), the “TRAE, all grades: Elevated blood triglycerides” value (All (n = 17)) was 2 (11.8) n (%) and the “TRAE, all grades: Elevated blood uric acid” value (All (n = 17)) was 4 (23.5) n (%). For the same compound, the “TRAE, all grades: Elevated conjugated bilirubin” value (All (n = 17)) was 2 (11.8) n (%), the “TRAE, all grades: Elevated serum creatinine” value (All (n = 17)) was 4 (23.5) n (%) and the “TRAE, all grades: Elevated γ-glutamyltransferase” value (All (n = 17)) was 2 (11.8) n (%). For the same compound, the “TRAE, all grades: Hyperglycemia” value (All (n = 17)) was 3 (17.6) n (%), the “TRAE, all grades: Hypoalbuminemia” value (All (n = 17)) was 5 (29.4) n (%) and the “TRAE, all grades: Nausea” value (All (n = 17)) was 6 (35.3) n (%). The “TRAE, all grades: Proteinuria” value (All (n = 17)) was 3 (17.6) n (%), the “TRAE, all grades: Vomiting” value (All (n = 17)) was 4 (23.5) n (%) and the “TRAE, all grades: any” value (All (n = 17)) was 16 (94.1) n (%). The “AEs leading to drug discontinuation” value (all 17 patients) was “no adverse events (AEs) causing drug discontinuation were seen”, the “TRAE: anemia, patients” value (all 17 patients) was 17.6% and the “TRAE: decreased appetite, patients” value (all 17 patients) was 29.4%. For the same compound, the “TRAE: decreased total protein, patients” value (all 17 patients) was 17.6%, the “TRAE: diarrhea, patients” value (all 17 patients) was 17.6% and the “TRAE: elevated alanine aminotransferase, patients” value (all 17 patients) was 11.8%. The “TRAE: elevated blood glucose, patients” value (all 17 patients) was 17.6%, the “TRAE: elevated blood triglycerides, patients” value (all 17 patients) was 11.8% and the “TRAE: elevated blood uric acid, patients” value (all 17 patients) was 23.5%. For the same compound, the “TRAE: elevated conjugated bilirubin, patients” value (all 17 patients) was 11.8%, the “TRAE: elevated serum creatinine, patients” value (all 17 patients) was 23.5% and the “TRAE: elevated γ-glutamyltransferase, patients” value (all 17 patients) was 11.8%. For the same compound, the “TRAE: hyperglycemia, patients” value (all 17 patients) was 17.6%, the “TRAE: hypoalbuminemia, patients” value (all 17 patients) was 29.4% and the “TRAE: nausea, patients” value (all 17 patients) was 35.3%. For the same compound, the “TRAE: proteinuria, patients” value (all 17 patients) was 17.6%, the “TRAE: vomiting, patients” value (all 17 patients) was 23.5% and the patients with diarrhea (all 17 patients) was 3/17. The patients with rash/pruritis (all 17 patients) was “no patient” and the “Serious AEs, patients” value (all 17 patients (two patients)) was 11.8%.
